Measurements reported in ChEMBL document CHEMBL1148427, “Diastereoselective synthesis and configuration-dependent activity of (3-substituted-cycloalkyl)glycine pyrrolidides and thiazolidides as dipeptidyl peptidase IV inhibitors” (Bioorg Med Chem Lett, 2004).

Columns and labels:
Dipeptidyl peptidase 2 = Dipeptidyl peptidase 2 (Homo sapiens, UniProt Q9UHL4); assay: Inhibitory activity against human quiescent cell proline dipeptidase
Dipeptidyl peptidase 4 = Dipeptidyl peptidase 4 (Homo sapiens, UniProt P27487); assay: Inhibitory activity against human recombinant Dipeptidylpeptidase IV
Sequence of Dipeptidyl peptidase 4 (P27487 whole entry): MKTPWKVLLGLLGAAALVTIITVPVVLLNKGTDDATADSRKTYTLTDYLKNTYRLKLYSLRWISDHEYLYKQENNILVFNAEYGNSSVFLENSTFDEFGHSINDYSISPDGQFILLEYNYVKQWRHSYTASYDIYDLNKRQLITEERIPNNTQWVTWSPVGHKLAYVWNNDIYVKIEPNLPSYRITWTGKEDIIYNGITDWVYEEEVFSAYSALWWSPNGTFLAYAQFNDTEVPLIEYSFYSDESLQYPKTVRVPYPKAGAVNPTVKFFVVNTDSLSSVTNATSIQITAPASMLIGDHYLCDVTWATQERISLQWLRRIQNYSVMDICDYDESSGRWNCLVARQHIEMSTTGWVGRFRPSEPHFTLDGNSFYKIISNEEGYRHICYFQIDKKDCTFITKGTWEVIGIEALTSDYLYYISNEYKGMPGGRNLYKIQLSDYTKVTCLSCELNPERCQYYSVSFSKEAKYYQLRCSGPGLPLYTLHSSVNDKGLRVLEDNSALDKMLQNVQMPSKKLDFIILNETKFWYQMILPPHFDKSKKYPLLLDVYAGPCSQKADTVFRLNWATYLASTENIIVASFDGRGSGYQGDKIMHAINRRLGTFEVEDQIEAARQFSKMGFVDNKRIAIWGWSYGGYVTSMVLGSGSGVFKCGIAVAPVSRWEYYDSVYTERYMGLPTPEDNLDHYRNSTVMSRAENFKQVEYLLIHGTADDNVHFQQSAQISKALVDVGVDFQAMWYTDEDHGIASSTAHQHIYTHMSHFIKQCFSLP
Outline: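 Human recombinant enzyme run in a fluorometric assay with Gly-Pro-AMC as substrate. Cleavage releases fluorescent 7-amino-4-methylcoumarin, which is read to give IC50 values.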

Prolyl endopeptidase = target: T1, Prolyl endopeptidase (Homo sapiens, UniProt P48147); assay: Inhibitory activity against human prolyl endopeptidase
T1 sequence (P48147 whole entry): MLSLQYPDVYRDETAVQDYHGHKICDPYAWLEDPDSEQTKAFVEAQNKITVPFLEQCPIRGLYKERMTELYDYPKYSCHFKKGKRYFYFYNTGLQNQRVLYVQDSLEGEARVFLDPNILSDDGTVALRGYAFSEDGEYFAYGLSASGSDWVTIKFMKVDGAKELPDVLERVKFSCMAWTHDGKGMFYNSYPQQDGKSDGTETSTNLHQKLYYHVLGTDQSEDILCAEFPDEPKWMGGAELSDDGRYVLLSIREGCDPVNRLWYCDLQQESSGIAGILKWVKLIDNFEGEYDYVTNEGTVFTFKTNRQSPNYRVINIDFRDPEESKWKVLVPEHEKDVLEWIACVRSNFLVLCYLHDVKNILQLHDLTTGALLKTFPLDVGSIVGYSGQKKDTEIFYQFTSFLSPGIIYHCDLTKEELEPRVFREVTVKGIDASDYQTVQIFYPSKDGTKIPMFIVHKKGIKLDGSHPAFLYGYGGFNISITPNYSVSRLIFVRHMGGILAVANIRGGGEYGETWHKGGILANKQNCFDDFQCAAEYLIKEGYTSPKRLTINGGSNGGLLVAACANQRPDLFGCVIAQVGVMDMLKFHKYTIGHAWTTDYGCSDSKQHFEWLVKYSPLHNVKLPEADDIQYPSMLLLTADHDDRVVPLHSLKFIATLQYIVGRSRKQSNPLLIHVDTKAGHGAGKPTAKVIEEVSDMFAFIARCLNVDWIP

[1] = Inhibitory activity against human aminopeptidase P

For `N[C@H](C(=O)N1CCCC1)[C@H]1CC[C@@H](O)C1`, the IC50 (Dipeptidyl peptidase 2) was 50 µM, the IC50 (Dipeptidyl peptidase 4) was 4.6 µM and the IC50 (Prolyl endopeptidase) was > 100 µM. The IC50 [1] was > 100 µM.
